An excerpt weighted towards active compounds, which were near 3.3% of everything screened.
ABCG2 inh: ABCG2 efflux pump inhibitors, primary screen, multiplex with ABCB1, IgMXP3 cells, flow cytometry | Broad substrate specificity ATP-binding cassette transporter ABCG2 (Homo sapiens), Q9UNQ0 | JC-1 efflux | inhibition, % at 6.6 µM | 0.1% of 190,000 active;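 active = inhibition above 80%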;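 note: 0% = DMSO and 100% = nicardipine control wells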
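Incubation: cells with compound and JC-1, 10 min at 25 °C, rotating, no wash / Test system: IgMXP3 (ABCG2) plus far-red-tagged CCRF-Adr (ABCB1) cells / Compound dosing: one concentration, 6.6 µM final / Also added: JC-1 fluorescent substrate / Evaluation: efflux inhibition in percent versus controls / Detection: flow cytometry, 530 nm JC-1 signal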
ABCB1 inh: ABCB1 efflux pump inhibitors, primary screen, cell-based, multiplex, flow cytometry, ABCG2 counter-screen; ATP-dependent translocase ABCB1 (Homo sapiens), P08183; CCRF-Adr cells, JC-1 efflux; inhibition, % at 6.6 µM; 0.067% of 190,000 active; in the data active = inhibition above about 40%;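 note: 0% = vehicle and 100% = reference inhibitor; higher value means more JC-1 retained so stronger ABCB1 efflux block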
PMI act: activators of human PMI, primary screen, biochemical, fluorescence intensity, near-Km mannose 6-phosphate; activation factor at 20 µM; 0.005% of 190,000 active; purified human PMI, coupled resazurin fluorescence, 20 min; hits give high values; 1 = vehicle control, 0 substrate-free wells; Mannose-6-phosphate isomerase (Homo sapiens), P34949;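 active = activation factor of 2 or more at 20 µM, relative to plate controls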
KCC2 mod: KCC2 cotransporter modulators, thallium flux, primary screen, cell-based, HEK293 KCC2, FluoZin-2 fluorescence, MLSMR | Solute carrier family 12 member 5 (Homo sapiens), Q9H2X9 | KCC2 cells, thallium flux FluoZin-2 fluorescence | B-score of Tl+ flux slope (higher = more flux/activation; lower = inhibition) at 10 µM | 2.2% of 190,000 active | AID 1456, 2008;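 active = thallium flux slope and its plate-corrected score both differing from the plate sample mean at a set confidence after two filtering rounds, in either direction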;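 note: slope of fluorescence scaled to starting intensity during 10 to 20 s after thallium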
Target sequence (Q9H2X9 whole entry, looked up): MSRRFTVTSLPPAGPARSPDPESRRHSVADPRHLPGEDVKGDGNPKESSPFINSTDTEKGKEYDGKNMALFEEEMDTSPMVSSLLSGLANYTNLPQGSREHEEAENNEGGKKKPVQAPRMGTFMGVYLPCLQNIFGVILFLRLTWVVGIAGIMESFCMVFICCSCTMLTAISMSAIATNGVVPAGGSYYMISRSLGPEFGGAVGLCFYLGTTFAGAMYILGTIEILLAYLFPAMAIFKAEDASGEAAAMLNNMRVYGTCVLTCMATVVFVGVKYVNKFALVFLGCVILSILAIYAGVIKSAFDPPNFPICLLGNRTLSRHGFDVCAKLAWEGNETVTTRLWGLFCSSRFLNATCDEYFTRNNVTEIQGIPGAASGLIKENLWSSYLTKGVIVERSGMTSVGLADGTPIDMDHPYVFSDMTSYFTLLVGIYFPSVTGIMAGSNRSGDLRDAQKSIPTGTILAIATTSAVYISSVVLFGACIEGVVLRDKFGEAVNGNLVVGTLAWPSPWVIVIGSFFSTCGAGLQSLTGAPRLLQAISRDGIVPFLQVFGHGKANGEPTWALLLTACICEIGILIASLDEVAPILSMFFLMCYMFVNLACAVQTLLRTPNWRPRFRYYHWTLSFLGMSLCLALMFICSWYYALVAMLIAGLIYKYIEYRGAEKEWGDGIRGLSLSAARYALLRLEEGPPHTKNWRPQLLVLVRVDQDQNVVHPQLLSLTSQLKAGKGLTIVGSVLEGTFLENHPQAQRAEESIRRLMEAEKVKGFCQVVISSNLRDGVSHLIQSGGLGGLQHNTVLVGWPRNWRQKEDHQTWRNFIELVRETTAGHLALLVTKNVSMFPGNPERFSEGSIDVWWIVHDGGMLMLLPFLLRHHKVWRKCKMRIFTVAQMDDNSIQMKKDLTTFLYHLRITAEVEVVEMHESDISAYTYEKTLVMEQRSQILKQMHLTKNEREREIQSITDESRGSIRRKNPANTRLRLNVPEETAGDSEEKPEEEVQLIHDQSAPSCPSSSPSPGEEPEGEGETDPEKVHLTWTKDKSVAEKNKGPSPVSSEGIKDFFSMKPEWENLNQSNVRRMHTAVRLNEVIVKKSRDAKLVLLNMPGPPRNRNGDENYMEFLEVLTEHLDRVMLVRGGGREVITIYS
ROMK primary: ROMK potassium channel modulators, primary screen, cell-based, thallium flux, MLSMR library | ATP-sensitive inward rectifier potassium channel 1 (Homo sapiens), P48048 | Tet-inducible ROMK, thallium flux fluorescence; actives lie on both sides | B-score at 10 µM | 2% of 130,000 active | AID 1918, 2009;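 active = signal ratio slope over the read window, or its plate-corrected B-score, at least 3 SD from the plate mean, either direction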;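 note: B-score of the F/F0 ratio slope over 7 to 12 s after thallium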
PMI act satM6P: human PMI activators, high substrate, primary screen, biochemical, fluorescence intensity, near-saturating mannose 6-phosphate. Mannose-6-phosphate isomerase (Homo sapiens), P34949. activation factor at 20 µM. coupled PMI enzyme assay, resazurin fluorescence, 20 min; hits give high values; 1 = untreated enzyme, 0 = substrate-free blank. 0.34% of 190,000 active;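 active = activation factor of 2 or more at 20 µM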
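Material: human phosphomannose isomerase with PGI, G6PDH, diaphorase coupling enzymes. Quantity: 15 ng/mL PMI. Medium: HEPES pH 7.4 buffer with MgCl2 and Tween-20. Reagent: Near-saturating mannose-6-phosphate, 1.0 mM. Compound: 20 µM single dose. Times: enzyme reaction with compound 20 min at room temperature. Detection: resorufin fluorescence at Ex 544/Em 590 nm.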
KCC2 secondary: KCC2 modulators in sodium-free buffer, confirmation, cell-based, HEK293 KCC2, thallium flux, secondary assay. shares compounds with KCC2 mod. FluoZin2 fluorescence; hits give high values. normalised thallium flux (F/F0 slope) at 10 µM. 15% of 3,700 active;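 active = thallium flux slope above the same plate's solvent-only control mean plus 3 SD; inconclusive = the two replicate wells disagree; inactive = no significant difference from solvent-only control wells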
KCC2 bumet counter: thallium flux persisting under bumetanide in KCC2 cells, confirmation, counter-screen for KCC2 modulator project, cell-based, HEK293 KCC2, FluoZin2, secondary assay 3 | normalized thallium flux at 10 µM | HEK293-KCC2 + bumetanide/ouabain; hits give high values | AID 1714, 2009 | shares compounds with KCC2 mod | 49% of 3,700 active;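 active = thallium entry rate above the same plate's blocked-transporter control wells by more than 3 SD; inconclusive = the two repeat wells disagree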;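 note: raw slope of fluorescence over initial fluorescence between 10 and 20 s after thallium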
KCC2 sec2: KCC2 modulators without ouabain present, confirmation, cell-based, HEK293 KCC2, thallium flux, FluoZin2, secondary assay 2 | normalized thallium flux at 10 µM | shares compounds with KCC2 mod | thallium flux FluoZin2 fluorescence; actives lie on both sides; F/F0 rise rate, 10–20 s post-thallium | AID 1715, 2009 | 23% of 3,700 active;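 active = thallium flux slope more than 3 SD above or below the plate's solvent-only control mean, mostly below; inconclusive = the two repeat wells disagreed; inactive = no significant shift from solvent-only controls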;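 note: raw slope with 0.1% DMSO as baseline and bumetanide as block control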
HEK counter1: thallium flux modulation in parental HEK cells, confirmation, counter-screen for KCC2 modulator project, cell-based, counterscreen 1. shares compounds with KCC2 mod. HEK293 parental cells, thallium flux FluoZin2, ouabain; baseline-ratio fluorescence slope, 10–20 s after thallium. thallium flux rate (normalised fluorescence) at 10 µM. 46% of 3,700 active. AID 1716, 2009;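 active = thallium flux rate significantly above the same plate's solvent-only control wells, beyond their mean plus 3 SD; inconclusive = the two replicate wells gave conflicting results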
KCC2 retest ouab: KCC2 inhibitors and activators, ouabain retest, confirmation, HEK-KCC2 cells | AID 1717, 2009 | raw Tl+ flux slope (below DMSO = inhibition, above = activation) at 10 µM | shares compounds with KCC2 mod | HEK293-KCC2, thallium flux FluoZin2 fluorescence; bidirectional: low = inhibitor, high = activator | 48% of 3,700 active;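 active = thallium flux slope beyond 3 SD from same-plate DMSO control mean in most replicates, usually higher, sometimes lower; inconclusive = repeat tests gave conflicting results; inactive = no significant difference from controls in most replicates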;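 note: slope of initial-normalized fluorescence between seconds 10 and 20 after thallium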
HEK counter2: native HEK Tl+ uptake effects, second counter-screen – HEK cells, counterscreen 2, counter-screen for KCC2 modulator project, confirmation | shares compounds with KCC2 mod | HEK293 parental, thallium flux FluoZin-2 fluorescence slope | 33% of 3,700 active | thallium flux slope at 10 µM;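 active = thallium flux slope above the same plate's solvent-control mean plus 3 SD in both duplicate wells; inconclusive = duplicate wells that disagreed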;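 note: run without ouabain in cells lacking the KCC2 cotransporter; slope of fluorescence scaled to its starting value between 10 and 20 s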
* = called active by the depositor; ? = inconclusive; . = no result given.

SMILES	ABCG2 inh	ABCB1 inh	PMI act	KCC2 mod	ROMK primary	PMI act satM6P	KCC2 secondary	KCC2 bumet counter	KCC2 sec2	HEK counter1	KCC2 retest ouab	HEK counter2
CCN(CC)c1ccc(NC(=O)C2CCCN(S(=O)(=O)c3cccnc3)C2)c(C)c1 (centres undefined)	-2	-1	1	-0.77	.	0.9	.	.	.	.	.	.
CN(C)c1cc(-c2ccc([N+](=O)[O-])cc2)oc(=O)c1Cl	.	.	.	0.93	.	.	.	.	.	.	.	.
CCN=c1scc(-c2ccc(F)cc2)n1/N=C/c1ccccn1	4	1	1.4	-5.7*	0.46	1.7	0.0052	0.0044	0.023*	?	0.014*	0.011
Cc1ccc(-c2n[nH]c(=S)c3ccccc23)cc1	-1	0	1.7	8.9*	1.2	1.4	0.0092	0.025*	0.029	0.0097*	?	0.0095
O=C(Nc1ccn(-c2ccccc2)n1)c1ccc(S(=O)(=O)N2CCCCCC2)cc1	29	1	0.9	.	0.19	0.9	?	0.0041	0.029	0.0072	0.016*	0.011
O=C(Cc1csc(Nc2nc(=S)[nH]c3ccccc23)n1)N1CCN(c2cccc(C(F)(F)F)c2)CC1	-1	-3	1.1	12*	0.51	1.1	0.007	0.014*	0.036	0.022*	0.027*	0.018*
O=C(CCSCCc1ccccn1)Nc1ccccn1	7	0	1.1	1.2	.	1	.	.	.	.	.	.
CC(/C=C/c1ccccc1F)=N\NC(=O)c1ccc(Cl)cc1	2	0	1	6.2*	-0.13	1.1	0.024*	0.02*	?	0.015*	0.022*	0.019*
O=C(O)CSc1ncnc2sc3c(c12)CCC3	-4	-1	0.9	7.8*	.	0.9	0.016*	0.035*	0.031	0.016*	0.037*	0.012*
Cc1ccc(OCC(=O)Nc2ccccc2N2CCCC2)c(C)c1	-2	-2	.	-0.44	0.55	.	.	.	.	.	.	.
Cc1ccc(NC(=O)Nc2nc(-c3ccc(C)s3)cs2)cc1	1	0	1	0.77	1.5	1	.	.	.	.	.	.
CCOC(=O)C1=C(CC)Nc2ccccc2N/C1=N\S(=O)(=O)c1ccc2ccccc2c1	-1	0	0.8	-1.3	0.069	0.9	.	.	.	.	.	.
O=C(CCN1C(=O)C2CCCCC2C1=O)Nc1ccc(F)c(F)c1F (centres undefined)	2	1	1	0.29	-0.35	0.9	.	.	.	.	.	.
COc1ccc(NC(=S)N(CCCN2CCN(C)CC2)Cc2cccs2)cc1	-2	0	0.9	0.99	0.53	0.9	.	.	.	.	.	.
COc1ccc(OCC(O)CN2CCN(c3ccccc3)CC2)cc1 (centres undefined)	0	0	1.2	0.15	-0.34	1.2	.	.	.	.	.	.
O=C(c1ccc2c(=O)n(C3CCCC3)c(=S)[nH]c2c1)N1CCN(C2CCCCC2)CC1	2	0	0.9	8.3*	-1.3	0.8	0.0063	0.0098*	0.029	0.015*	0.021	0.013*
CC(=O)c1sc(-c2ccc(F)cc2)cc1NS(=O)(=O)c1ccccc1	.	.	.	9*	.	.	0.0089	0.016*	0.033	0.015*	?	?
CCOc1ccccc1Nc1nnc(SC(C)C(=O)Nc2nc(-c3ccccc3)cs2)s1 (centres undefined)	-7	5	1	-0.31	-0.14	1	.	.	.	.	.	.
CC1CCCCN1C(=S)NC(=O)c1cccs1 (centres undefined)	.	.	.	36*	.	.	0.022*	0.057*	0.039	0.034*	0.05*	0.016*
N#CC1=C(N)NC(SCc2ccc(F)cc2)=C(C#N)C12CCCCC2	4	0	0.8	-3.1	-2.7	0.9	0.0065	0.0043	0.024*	?	?	0.011
Cc1cc(C)cc(-n2c(SCC(=O)Nc3cccc(S(=O)(=O)NC4=NCCCCC4)c3)nc3ccccc3c2=O)c1	13	5	1	-0.62	.	1	.	.	.	.	.	.
O=C1NC(=O)/C(=C\c2ccc(OCc3cccc([N+](=O)[O-])c3)cc2)N1	7	1	1.1	0.17	-0.039	1	.	.	.	.	.	.
COc1ccc(-n2c(N)c(C(=O)NCC3CCCO3)c3nc4ccccc4nc32)c(OC)c1 (centres undefined)	.	.	0.8	.	.	0.6	.	.	.	.	.	.
Cc1cc(C)nc(N/N=C/c2cc(Br)ccc2O)n1	.	.	.	0.11	.	.	.	.	.	.	.	.
CC(C)(C)c1c(Cl)c(O)c(-c2ccccc2)c(=O)n1-c1ccccc1	3	-1	1.2	-0.78	-1.8	1.3	.	.	.	.	.	.
COc1ccc(CCN(C)C(=S)NC(=O)c2ccc(F)cc2Cl)cc1OC	0	7	1	9.8*	-1.5	1	0.015*	0.036*	0.028	0.017*	0.033*	0.01*

Bioassay records as filed in PubChem.
